Measurements taken from ChEMBL document CHEMBL3877338, “Antiparasitic Lead Discovery: Toward Optimization of a Chemotype with Activity Against Multiple Protozoan Parasites” (ACS Med Chem Lett, 2017).
Converted amounts (≈) assume the structure as drawn.

Tests used:
[1] = Cytotoxicity against human HepG2 cells assessed as reduction in cell viability after 48 hrs by MTT assay; type: toxicity, cell-based; conditions: read-out: TC50
Summary of the method: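 HepG2 cells in supplemented MEM, 9570/well, plated overnight at 37 °C. Twelve 1.6-fold dilutions in duplicate, 57–10,000 ng/mL, for 48 h; mefloquine plate control. MTT added for 1 h at room temperature in the dark, formazan dissolved in acidified isopropanol, absorbance read. IC50 by sigmoidal variable-slope nonlinear regression.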

[2] = test system: Trypanosoma brucei brucei; assay: Antitrypanosomal activity against Trypanosoma brucei brucei 427 bloodstream forms after 48 hrs by presto blue dye based fluorescence assay; type: functional; conditions: Trypanosoma brucei, 427, 48 h
[3] = Cytotoxicity against […] cells assessed as reduction in cell viability after 96 hrs by presto blue assay; type: toxicity; conditions: read-out: TC50
Summary of the method: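 NIH 3T3 cells in phenol red-free DMEM with 2% FBS, 5×10^4/well, left 2 h to attach, then exposed to compound 96 h at 37 °C, 5% CO2. PrestoBlue added for 4 h, fluorescence read at ex 530/em 590 nm.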

[4] = test system: Leishmania major; assay: Antileishmanial activity against luciferase-expressing Leishmania major amastigotes infected in mouse RAW264.7 cells after 96 hrs by luminescence assay; type: functional, cell-based; conditions: RAW264.7, 96 h
Summary of the method: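 RAW 264.7 macrophages, 10,000/well, 24 h at 37 °C, then infected overnight with luciferase-expressing L. major promastigotes (100,000/well) and washed three times. Twelve two-fold dilutions in duplicate, final […]–10,000 ng/mL. 96 h at 37 °C, 5% CO2, then luciferin 30 min in the dark and luminescence read. IC50 by sigmoidal variable-slope nonlinear regression.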

[5] = test system: Trypanosoma cruzi; assay: Antitrypanosomal activity against Trypanosoma cruzi Tulahuen amastigotes infected in […] cells after 96 hrs by chlorophenol red-beta-D-galactopyranoside based assay; conditions: NIH3T3, 96 h
[6] = Ratio of drug level in BALB/c mouse brain to plasma at 10 mg/kg, ip administered as single dose at 0.25 hrs post dose by LC-MS/MS analysis; type: ADME, organism-based
Summary of the method: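 Female BALB/c mice, 8–12 weeks, single 10 mg/kg i.p. dose (10 mL/kg) in NMP/solutol HS/saline solution. Three mice per time point. Plasma (K2EDTA) and brain collected; brain washed in PBS and homogenized in PBS pH 7.4 to three times its weight. Protein precipitation with acetonitrile, then LC-MS/MS (LLOQ 1.04 ng/mL plasma, 2.08 ng/mL brain). Non-compartmental analysis.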

[7] = Lipophilicity, log D of the compound at pH 7.4; type: physicochemical; conditions: buffer
[8] = Protein binding in human plasma; type: ADME, cell-free
[9] = Intrinsic clearance in human liver microsomes; type: ADME
[10] = Thermodynamic aqueous solubility of the compound; type: physicochemical; conditions: buffer; read-out: Therm_solubility
[11] = Intrinsic clearance in rat hepatocytes assessed per million cells; type: ADME, cell-based, Hepatocyte
[12] = Fraction unbound in human plasma; type: ADME, cell-free

SMILES | EC50 [2] | EC50 [4] | EC50 [5] | BPR [6] | logD [7] | PPB [8] | CLH [9] | solubility thermodynamic [10] | CLH [11] | Fu [12] | CC50 at 48 h [1] | CC50 at 96 h [3]
Fc1cccc(COc2ccc(Nc3ncnc4ccc(-c5cccc(N6CCOCC6)c5)cc34)cc2Cl)c1 |  |  |  |  |  |  |  |  |  |  | > 20 µM | 
O=S(=O)(c1ccc(-c2ccc3nccc(Nc4cnccn4)c3c2)cc1)N1CCOCC1 | > 20 µM | > 20 µM | > 20 µM |  |  |  |  |  |  |  | > 20 µM | > 20 µM
O=[N+]([O-])c1ccc(Nc2ccnc3ccc(-c4ccc(S(=O)(=O)N5CCOCC5)cc4)cc23)cn1 | 3.2 µM | 5.8 µM | > 20 µM |  |  |  |  |  |  |  | > 20 µM | > 20 µM
O=S(=O)(c1ccc(-c2ccc3nccc(Nc4ccc5[nH]nnc5c4)c3c2)cc1)N1CCOCC1 | 16 µM | > 20 µM | > 20 µM |  |  |  |  |  |  |  | > 20 µM | > 20 µM
Cc1noc(C)c1Nc1ccnc2ccc(-c3ccc(S(=O)(=O)N4CCOCC4)cc3)cc12 | 6.6 µM | > 20 µM | > 20 µM |  |  |  |  |  |  |  | > 20 µM | > 20 µM
O=S(=O)(c1ccc(-c2ccc3nccc(Nc4ncc(Cl)cn4)c3c2)cc1)N1CCOCC1 | 3.8 µM | 0.37 µM | > 20 µM |  |  | 99.6% |  | 1 µM (≈ 0.482 µg/mL) |  |  | > 20 µM | > 20 µM
COc1ncc(Nc2ccnc3ccc(-c4ccc(S(=O)(=O)N5CCOCC5)cc4)cc23)cn1 | 5.6 µM | > 20 µM | > 20 µM |  |  |  |  |  |  |  | > 20 µM | > 20 µM
O=S(=O)(c1ccc(-c2ccc3nccc(Nc4ccnnc4)c3c2)cc1)N1CCOCC1 | > 20 µM | > 20 µM | > 20 µM |  |  |  |  |  |  |  | > 20 µM | > 20 µM
O=S(=O)(c1ccc(-c2ccc3ncnc(Nc4ccc(OCc5cccc(F)c5)cc4)c3c2)cc1)N1CCOCC1 |  |  |  |  |  |  |  |  |  |  | > 20 µM | 
CCc1nnc(Nc2ccnc3ccc(-c4ccc(S(=O)(=O)N5CCOCC5)cc4)cc23)s1 | 4.2 µM | 3.1 µM | > 20 µM |  |  |  |  |  |  |  | > 20 µM | > 20 µM
O=S(=O)(c1ccc(-c2ccc3nccc(Nc4ccccn4)c3c2)cc1)N1CCOCC1 | 4.5 µM | > 20 µM | 16 µM |  |  |  |  |  |  |  | > 20 µM | > 20 µM
N#Cc1cnc(Nc2ccnc3ccc(-c4ccc(S(=O)(=O)N5CCOCC5)cc4)cc23)cn1 | 7.9 µM | > 20 µM | > 20 µM |  |  |  |  |  |  |  | > 20 µM | > 20 µM
O=S(=O)(c1ccc(-c2ccc3nccc(Nc4cccnc4)c3c2)cc1)N1CCOCC1 | 3.8 µM | > 20 µM | > 20 µM |  |  |  |  |  |  |  | > 20 µM | > 20 µM
O=S(=O)(c1ccc(-c2ccc3nccc(Nc4nnc(C5CC5)s4)c3c2)cc1)N1CCOCC1 | 4.7 µM | 2 µM | > 20 µM |  |  |  |  |  |  |  | > 20 µM | > 20 µM
CS(=O)(=O)CCNCc1ccc(-c2ccc3ncnc(Nc4ccc(OCc5cccc(F)c5)c(Cl)c4)c3c2)o1 [LAPATINIB] |  |  |  |  |  |  |  |  |  |  | > 20 µM | 
O=S(=O)(c1ccc(-c2ccc3ncccc3c2)cc1)N1CCOCC1 | > 20 µM | > 20 µM | > 20 µM |  |  |  |  |  |  |  | > 20 µM | > 20 µM

Further molecules by falling EC50 [2], results first:

EC50 [2] | EC50 [4] | EC50 [5] | BPR [6] | logD [7] | PPB [8] | CLH [9] | solubility thermodynamic [10] | CLH [11] | Fu [12] | SMILES | CC50 at 48 h [1] | CC50 at 96 h [3]
3.1 µM | > 20 µM | > 20 µM |  |  |  |  |  |  |  | Cc1nnc(Nc2ccnc3ccc(-c4ccc(S(=O)(=O)N5CCOCC5)cc4)cc23)nc1C | > 20 µM | > 20 µM
2.5 µM | > 20 µM | > 20 µM |  |  |  |  |  |  |  | CCn1nccc1Nc1ccnc2ccc(-c3ccc(S(=O)(=O)N4CCOCC4)cc3)cc12 | > 20 µM | > 20 µM
2 µM | > 20 µM | > 20 µM |  |  |  |  |  |  |  | Cc1cnnc(Nc2ccnc3ccc(-c4ccc(S(=O)(=O)N5CCOCC5)cc4)cc23)c1 | > 20 µM | > 20 µM
1.7 µM | 5.3 µM | 7.2 µM |  |  |  |  |  |  |  | COc1ccc(Nc2ccnc3ccc(-c4ccc(S(=O)(=O)N5CCOCC5)cc4)cc23)cc1Cl | > 20 µM | > 20 µM
1.6 µM | 1.2 µM | 6.1 µM |  |  |  |  |  |  |  | Cc1cnc(Nc2ccnc3ccc(-c4ccc(S(=O)(=O)N5CCOCC5)cc4)cc23)s1 | > 20 µM | > 20 µM
1.2 µM | 5.4 µM | > 20 µM |  |  |  |  |  |  |  | O=S(=O)(c1ccc(-c2ccc3nccc(Nc4cncs4)c3c2)cc1)N1CCOCC1 | > 20 µM | > 20 µM
1.1 µM | > 20 µM | 7.6 µM |  |  |  |  |  |  |  | Cc1cc(Nc2ccnc3ccc(-c4ccc(S(=O)(=O)N5CCOCC5)cc4)cc23)on1 | > 20 µM | > 20 µM
0.98 µM | 7.1 µM | 6.2 µM |  |  |  |  |  |  |  | O=S(=O)(c1ccc(-c2ccc3nccc(Nc4ccccc4)c3c2)cc1)N1CCOCC1 | > 20 µM | > 20 µM
0.71 µM | > 20 µM | > 20 µM |  |  |  |  |  |  |  | CCOCCOc1ccnc2ccc(-c3ccc(S(=O)(=O)N4CCOCC4)cc3)cc12 | > 20 µM | 
0.37 µM | 1.2 µM | 2.8 µM |  |  |  | 98 µL/min/mg | 2 µM (≈ 1.14 µg/mL) | 19 µL/min | < 0.1% | O=S(=O)(c1ccc(-c2ccc3nccc(Nc4ccc(OCc5cccc(F)c5)cc4)c3c2)cc1)N1CCOCC1 | > 5 µM | 
0.31 µM | 5.7 µM | 3.6 µM |  |  |  |  |  |  |  | COc1ccc(Nc2ccnc3ccc(-c4ccc(S(=O)(=O)N5CCOCC5)cc4)cc23)cc1C | 9 µM | 15 µM
0.11 µM | > 20 µM | > 20 µM |  |  |  |  |  |  |  | O=S(=O)(c1ccc(-c2ccc3nccc(Nc4ccncc4)c3c2)cc1)N1CCOCC1 | > 20 µM | > 20 µM
0.072 µM | 4.5 µM | 3.9 µM |  |  |  |  |  |  |  | Cc1cc(Nc2ccnc3ccc(-c4ccc(S(=O)(=O)N5CCOCC5)cc4)cc23)sn1 | > 20 µM | > 20 µM
0.024 µM | > 20 µM | > 20 µM | 0.01 | 3.3 | 95.6% | 207.5 µL/min/mg | 1.4 µM (≈ 0.627 µg/mL) | 31.5 µL/min |  | O=S(=O)(c1ccc(-c2ccc3nccc(Nc4ccncn4)c3c2)cc1)N1CCOCC1 | > 20 µM | > 20 µM
